# The whole screen tested about 2,100 compounds, of which about 75 (4%) were called active.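 The calls were made as follows: active = calcium fluorescence trace judged by eye to show a response, as agonist, enhancer of the glutamate response, or inhibitor; inactive = trace judged by eye to show no response.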 The full list was thinned out, with actives kept by preference.
# Molecular target: Metabotropic glutamate receptor 8 (Rattus norvegicus) (UniProt P70579)
# Test: mGlu8-mediated intracellular calcium response modulators – cell-based, HEK293 rmGlu8, Gqi9 chimera, Fluo-4 calcium, counter-screen for GIRK activator project, confirmation (AID 623869)
# Details: HEK293 rmGlu8/Gqi9 calcium flux, Fluo-4 fluorescence; glutamate at EC20 added after compound
# Outline: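 system = HEK-293 cells stably expressing rat mGlu8, plus transient chimeric Gqi9 | measured by = Fluo-4 calcium fluorescence, 1 Hz | timing = compound pre-exposure 4 min, post-glutamate read 2 min | measure = F/F0 fluorescence traces judged visually for each well | medium = HEPES-buffered HBSS at pH 7.4 | doses = single compound addition from 20 µM solution, 0.2% DMSO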
# Chain of Metabotropic glutamate receptor 8 (Rattus norvegicus) (P70579 whole entry, looked up): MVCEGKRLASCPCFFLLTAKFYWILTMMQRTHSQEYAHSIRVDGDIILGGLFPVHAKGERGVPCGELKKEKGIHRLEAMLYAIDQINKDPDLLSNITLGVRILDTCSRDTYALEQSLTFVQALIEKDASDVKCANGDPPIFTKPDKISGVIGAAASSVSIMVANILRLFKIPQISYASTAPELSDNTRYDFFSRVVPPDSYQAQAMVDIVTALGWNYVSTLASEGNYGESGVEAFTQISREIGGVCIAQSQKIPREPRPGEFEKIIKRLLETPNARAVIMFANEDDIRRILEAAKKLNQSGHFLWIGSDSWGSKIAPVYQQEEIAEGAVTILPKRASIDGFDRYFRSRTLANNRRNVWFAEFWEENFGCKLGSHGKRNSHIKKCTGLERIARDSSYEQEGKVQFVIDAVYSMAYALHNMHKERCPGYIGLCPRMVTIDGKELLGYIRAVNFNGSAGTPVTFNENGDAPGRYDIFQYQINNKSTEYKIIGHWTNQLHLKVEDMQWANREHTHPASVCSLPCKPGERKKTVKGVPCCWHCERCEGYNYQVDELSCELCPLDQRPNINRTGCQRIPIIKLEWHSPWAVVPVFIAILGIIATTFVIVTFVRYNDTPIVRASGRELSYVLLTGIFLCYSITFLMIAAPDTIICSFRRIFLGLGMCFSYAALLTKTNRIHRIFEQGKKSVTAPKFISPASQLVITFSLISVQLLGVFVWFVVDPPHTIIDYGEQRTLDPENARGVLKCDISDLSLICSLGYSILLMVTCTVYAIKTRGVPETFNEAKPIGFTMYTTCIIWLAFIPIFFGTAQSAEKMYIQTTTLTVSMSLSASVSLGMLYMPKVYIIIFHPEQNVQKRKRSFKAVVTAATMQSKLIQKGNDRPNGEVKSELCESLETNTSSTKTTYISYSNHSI
row,SMILES,outcome
1,Cc1cccc(C(=O)NC(=S)NNC(=O)c2cccs2)c1,active; 1
2,COC(=O)C1=NN(C(=O)c2ccc(Cl)cc2)C(O)(c2ccccc2)C1 (centres undefined),inactive; 4
3,O=C(N/N=C(\c1ccccc1)c1cccnc1)C(O)(c1ccccc1)c1ccccc1,inactive; 0
4,CCOC(=O)c1c(NC(=O)CSc2nnc(-c3ccncc3)n2Cc2ccco2)sc(C(C)=O)c1C,inactive; 0
5,Cc1ccc(C)c(N=C2CCCN2Cc2ccccc2)c1C#N,inactive; 0
6,FC(F)(F)Oc1ccc(NC(=S)NCc2ccccc2)cc1,inactive; 4
7,O=C(CC(O)(C(F)(F)F)C(F)(F)F)Nc1ccc(Cl)c(Cl)c1,active; 1
8,Cc1cc(NC(=O)CSc2nc3ccccc3c(=O)n2Cc2ccccc2)no1,inactive; 0
9,COC(=O)c1cc(CSc2nc3ccc(C)cc3[nH]2)oc1C,inactive; 0
10,CCCc1ccc(C(=O)N2CCN(c3ccccc3OCC)CC2)cc1,inactive; 0
11,COC(=O)c1ccccc1NC(=S)NC(=O)c1ccccc1,inactive; 0
12,Cc1ccccc1C(=O)Nc1nc(=S)ss1,active; 1
13,CCOC(=O)c1ccccc1NC(=O)CSc1nnc(COc2ccccc2C)n1C,inactive; 0
14,COC(=O)c1sc(NC(=S)NC(=O)c2ccccc2Cl)nc1C,inactive; 0
15,O=C(N/N=C\c1cc(Br)c(Br)o1)c1cncc(Br)c1,inactive; 0
16,CCCCOC(=S)NC(=O)c1sc2ccccc2c1Cl,inactive; 0
17,CC(=O)c1cccc(NC(=S)NC(=O)c2cccc(Cl)c2)c1,inactive; 0
18,CC(C)(C)c1ccc(C(=O)NC(=S)Nc2nc3c(s2)CCCC3)cc1,active; 2
19,CCN(CC)C(=O)CSc1nc2ccccc2c(=O)n1-c1ccccc1OC,inactive; 0
20,CCCCCC(=O)NC(=S)NNC(=O)c1ccc([N+](=O)[O-])cc1,active; 1
21,CCCCOC(=O)c1ccc(NC(=S)NC(=O)c2c(Cl)cnn2CC)cc1,inactive; 0
22,CSc1nc(N2CCOCC2)c2c(c1C#N)CC(C)(C)OC2,inactive; 0
23,CCC(C)n1c(=S)[nH]c2c(sc3ccc([N+](=O)[O-])cc32)c1=O (centres undefined),inactive; 4
24,CCCc1ccc(OCC(=O)NNC(=S)NC(=O)c2ccco2)cc1,inactive; 3
25,O=c1c2ccc(Cl)cc2nc(-c2cccc(C(F)(F)F)c2)n1O,inactive; 3
26,Cc1cc(C)c2nc(NC(=O)c3cc(C)on3)sc2c1,inactive; 0
27,O=C(NC(=S)Nc1ccccc1)c1csnn1,inactive; 0
28,CCc1c(C)c(C#N)c2nc3ccccc3n2c1NCc1ccco1,inactive; 0
29,CCCCN(CCCC)C(=S)NC(=O)C(C)(C)C,inactive; 0
